Here are results for 1 compound from ChEMBL document CHEMBL5661979, “Pharmacological inhibition of BMK1 suppresses tumor growth through promyelocytic leukemia protein” (Cancer Cell, 2010).

Experiment [1] can be described thus: Inhibition of KHS1/2 in human HeLa cells lysate pre incubated for 15 mins followed by ATP acyl phosphate probe addition and measured after 10 mins by LC-MS/MS analysis. Format: subcellular.
Experiment [2] deals with Phosphorylase b kinase gamma catalytic chain, liver/testis isoform (Homo sapiens, UniProt P15735). Put plainly: Inhibition of PHKg2 in human HeLa cells lysate pre incubated for 15 mins followed by ATP acyl phosphate probe addition and measured after 10 mins by LC-MS/MS analysis. Format: subcellular.
Experiment [3] has as its target Phosphatidylinositol 5-phosphate 4-kinase type-2 beta (Homo sapiens, UniProt P78356). Description: Inhibition of PIP5K2B in human HeLa cells lysate pre incubated for 15 mins followed by ATP acyl phosphate probe addition and measured after 10 mins by LC-MS/MS analysis. The class given is subcellular.
Experiment [4] deals with Cyclin-dependent kinase 2 (Homo sapiens, UniProt P24941). Description: Inhibition of CDK2 K2 site in human HeLa cells lysate pre incubated for 15 mins followed by ADP acyl phosphate probe addition and measured after 10 mins by LC-MS/MS analysis. The class given is subcellular. Summed up:
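KiNativ profiling in HeLa lysate (5 mg/mL total protein). Lysate incubated 15 min with inhibitor at 50, 10, 2, 0.8 or 0 μM. ATP or ADP acylphosphate probe then added (5 μM final) and reacted 10 min. Reaction stopped with urea and analysed by targeted MS, using up to four fragment ions per kinase peptide-probe conjugate. % inhibition taken against untreated lysate. Run in duplicate.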

Experiment [5] addresses Serine/threonine-protein kinase ULK2 (Homo sapiens, UniProt Q8IYT8). Put plainly: Inhibition of ULK2 in human HeLa cells lysate pre incubated for 15 mins followed by ADP acyl phosphate probe addition and measured after 10 mins by LC-MS/MS analysis. Format: subcellular.
The target in experiment [6] is Serine/threonine-protein kinase/endoribonuclease IRE1 (Homo sapiens, UniProt O75460). Put plainly: Inhibition of IRE1 in human HeLa cells lysate at 50 uM pre incubated for 15 mins followed by ADP acyl phosphate probe addition and measured after 10 mins by LC-MS/MS analysis relative to control. The class given is subcellular. The following applies: time 25.0 min.
Experiment [7] concerns the target Calcium/calmodulin-dependent protein kinase type II subunit gamma (Homo sapiens, UniProt Q13555). Put plainly: Inhibition of CAMK2g in human HeLa cells lysate at 10 uM pre incubated for 15 mins followed by ADP acyl phosphate probe addition and measured after 10 mins by LC-MS/MS analysis relative to control. The class given is subcellular. The following applies: time 25.0 min. The essentials: (§1)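 KiNativ-type profiling in HeLa lysate (5 mg/mL total protein). Lysate preincubated 15 min with inhibitor at 50, 10, 2, 0.8 or 0 μM, then ATP or ADP acylphosphate probe added (5 μM final) for 10 min. Reaction stopped with urea and analysed by targeted MS, using up to four fragment ions per kinase peptide-probe conjugate. % inhibition calculated against untreated lysate. Duplicate reactions.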

Experiment [8] addresses DNA-dependent protein kinase catalytic subunit (Homo sapiens, UniProt P78527). Put plainly: Inhibition of PRKDC in human HeLa cells lysate at 10 uM pre incubated for 15 mins followed by ADP acyl phosphate probe addition and measured after 10 mins by LC-MS/MS analysis relative to control. Format: subcellular. The settings on record: time 25.0 min.
The target in experiment [9] is T1, Aurora kinase A (Homo sapiens) (UniProt O14965).
T1 sequence (whole entry): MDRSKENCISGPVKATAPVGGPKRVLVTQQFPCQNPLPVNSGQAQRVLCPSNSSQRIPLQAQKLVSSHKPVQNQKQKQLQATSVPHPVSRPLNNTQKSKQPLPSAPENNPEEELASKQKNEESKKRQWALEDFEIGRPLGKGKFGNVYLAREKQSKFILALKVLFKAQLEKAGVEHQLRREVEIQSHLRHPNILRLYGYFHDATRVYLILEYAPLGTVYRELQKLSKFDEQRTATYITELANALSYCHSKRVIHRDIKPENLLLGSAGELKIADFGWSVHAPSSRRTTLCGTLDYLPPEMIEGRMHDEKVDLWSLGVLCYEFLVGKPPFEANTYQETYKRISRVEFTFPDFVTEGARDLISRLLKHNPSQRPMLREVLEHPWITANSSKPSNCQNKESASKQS
Put plainly: Inhibition of AurA in human HeLa cells lysate at 10 uM pre incubated for 15 mins followed by ATP acyl phosphate probe addition and measured after 10 mins by LC-MS/MS analysis relative to control. The class given is subcellular. The following applies: time 25.0 min. The essentials: as §1

Experiment [10] addresses T1, Aurora kinase A (Homo sapiens). Put plainly: Inhibition of AurA in human HeLa cells lysate at 2 uM pre incubated for 15 mins followed by ATP acyl phosphate probe addition and measured after 10 mins by LC-MS/MS analysis relative to control. Format: subcellular. The settings on record: time 25.0 min. Summed up:
as §1

Experiment [11] addresses T2, Dual specificity mitogen-activated protein kinase kinase 3 (Homo sapiens) (UniProt P46734).
T2 sequence (whole entry): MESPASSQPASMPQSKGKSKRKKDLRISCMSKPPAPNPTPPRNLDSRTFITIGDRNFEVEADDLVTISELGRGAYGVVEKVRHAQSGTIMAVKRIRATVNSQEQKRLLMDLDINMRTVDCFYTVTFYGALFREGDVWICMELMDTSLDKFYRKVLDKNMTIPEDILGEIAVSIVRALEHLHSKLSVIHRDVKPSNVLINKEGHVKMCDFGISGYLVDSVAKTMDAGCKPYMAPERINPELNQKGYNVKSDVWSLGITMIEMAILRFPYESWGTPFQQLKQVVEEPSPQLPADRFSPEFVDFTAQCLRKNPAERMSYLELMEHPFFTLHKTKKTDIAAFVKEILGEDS
Put plainly: Inhibition of MAP2K3 in human HeLa cells lysate at 2 uM pre incubated for 15 mins followed by ATP acyl phosphate probe addition and measured after 10 mins by LC-MS/MS analysis relative to control. Format: subcellular. The following applies: time 25.0 min.

Experiment [12] deals with T3, Non-receptor tyrosine-protein kinase TNK1 (Homo sapiens) (UniProt Q13470).
T3 sequence (whole entry): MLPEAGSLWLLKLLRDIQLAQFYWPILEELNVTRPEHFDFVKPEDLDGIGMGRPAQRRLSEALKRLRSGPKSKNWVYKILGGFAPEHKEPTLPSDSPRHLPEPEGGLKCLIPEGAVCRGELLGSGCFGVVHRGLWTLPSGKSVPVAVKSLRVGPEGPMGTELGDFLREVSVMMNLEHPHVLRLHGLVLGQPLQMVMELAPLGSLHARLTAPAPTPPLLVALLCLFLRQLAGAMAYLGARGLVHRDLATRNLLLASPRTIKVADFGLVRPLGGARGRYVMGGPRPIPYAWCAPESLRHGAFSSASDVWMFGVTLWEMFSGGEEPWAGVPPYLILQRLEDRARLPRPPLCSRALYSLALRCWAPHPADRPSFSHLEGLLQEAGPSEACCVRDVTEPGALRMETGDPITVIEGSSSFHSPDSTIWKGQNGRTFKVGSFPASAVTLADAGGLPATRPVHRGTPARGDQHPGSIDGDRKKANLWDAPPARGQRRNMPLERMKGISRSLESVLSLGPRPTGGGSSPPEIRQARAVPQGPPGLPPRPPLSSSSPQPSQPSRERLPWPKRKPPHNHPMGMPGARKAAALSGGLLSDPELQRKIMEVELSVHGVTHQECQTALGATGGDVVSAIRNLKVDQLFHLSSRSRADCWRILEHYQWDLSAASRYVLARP
Put plainly: Inhibition of recombinant TNK1 (unknown origin) expressed in HEK293 cells at 0.08 to 10 uM incubated for 15 mins in presence of 32P-gamma-ATP. The class given is cell-based. The following applies: dose 0.08-10 µM.

The source made the active and inactive calls. The rule behind the calls is not given here.

Sequence of Calcium/calmodulin-dependent protein kinase type II subunit gamma (Q13555 whole entry, the tested form may be a part): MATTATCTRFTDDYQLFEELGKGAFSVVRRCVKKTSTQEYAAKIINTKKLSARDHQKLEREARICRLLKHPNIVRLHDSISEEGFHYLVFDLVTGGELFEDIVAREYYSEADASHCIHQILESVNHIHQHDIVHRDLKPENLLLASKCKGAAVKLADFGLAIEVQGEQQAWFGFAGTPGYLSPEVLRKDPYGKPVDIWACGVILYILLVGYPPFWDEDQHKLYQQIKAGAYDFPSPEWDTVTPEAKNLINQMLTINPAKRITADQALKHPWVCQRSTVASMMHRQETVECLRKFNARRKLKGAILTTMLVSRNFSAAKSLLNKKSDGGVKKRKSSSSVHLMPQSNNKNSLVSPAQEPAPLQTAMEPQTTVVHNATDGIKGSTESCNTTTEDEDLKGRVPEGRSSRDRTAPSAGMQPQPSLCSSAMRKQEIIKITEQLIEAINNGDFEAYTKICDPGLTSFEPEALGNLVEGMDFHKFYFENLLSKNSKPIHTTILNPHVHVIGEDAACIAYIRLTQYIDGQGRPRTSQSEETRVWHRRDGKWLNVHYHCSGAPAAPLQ
Sequence of Phosphorylase b kinase gamma catalytic chain, liver/testis isoform (P15735 whole entry, canonical isoform): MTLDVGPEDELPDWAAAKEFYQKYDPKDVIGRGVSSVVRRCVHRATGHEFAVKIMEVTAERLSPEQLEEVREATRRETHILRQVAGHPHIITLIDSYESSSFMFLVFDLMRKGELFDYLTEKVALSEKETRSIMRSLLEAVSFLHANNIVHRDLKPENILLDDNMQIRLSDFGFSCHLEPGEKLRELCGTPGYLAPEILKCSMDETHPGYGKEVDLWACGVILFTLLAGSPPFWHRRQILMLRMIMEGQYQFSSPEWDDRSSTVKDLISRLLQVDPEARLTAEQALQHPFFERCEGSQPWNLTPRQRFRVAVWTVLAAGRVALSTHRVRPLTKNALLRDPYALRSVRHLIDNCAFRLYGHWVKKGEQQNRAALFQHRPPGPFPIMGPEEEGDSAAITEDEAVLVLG
Sequence of Serine/threonine-protein kinase ULK2 (Q8IYT8 whole entry): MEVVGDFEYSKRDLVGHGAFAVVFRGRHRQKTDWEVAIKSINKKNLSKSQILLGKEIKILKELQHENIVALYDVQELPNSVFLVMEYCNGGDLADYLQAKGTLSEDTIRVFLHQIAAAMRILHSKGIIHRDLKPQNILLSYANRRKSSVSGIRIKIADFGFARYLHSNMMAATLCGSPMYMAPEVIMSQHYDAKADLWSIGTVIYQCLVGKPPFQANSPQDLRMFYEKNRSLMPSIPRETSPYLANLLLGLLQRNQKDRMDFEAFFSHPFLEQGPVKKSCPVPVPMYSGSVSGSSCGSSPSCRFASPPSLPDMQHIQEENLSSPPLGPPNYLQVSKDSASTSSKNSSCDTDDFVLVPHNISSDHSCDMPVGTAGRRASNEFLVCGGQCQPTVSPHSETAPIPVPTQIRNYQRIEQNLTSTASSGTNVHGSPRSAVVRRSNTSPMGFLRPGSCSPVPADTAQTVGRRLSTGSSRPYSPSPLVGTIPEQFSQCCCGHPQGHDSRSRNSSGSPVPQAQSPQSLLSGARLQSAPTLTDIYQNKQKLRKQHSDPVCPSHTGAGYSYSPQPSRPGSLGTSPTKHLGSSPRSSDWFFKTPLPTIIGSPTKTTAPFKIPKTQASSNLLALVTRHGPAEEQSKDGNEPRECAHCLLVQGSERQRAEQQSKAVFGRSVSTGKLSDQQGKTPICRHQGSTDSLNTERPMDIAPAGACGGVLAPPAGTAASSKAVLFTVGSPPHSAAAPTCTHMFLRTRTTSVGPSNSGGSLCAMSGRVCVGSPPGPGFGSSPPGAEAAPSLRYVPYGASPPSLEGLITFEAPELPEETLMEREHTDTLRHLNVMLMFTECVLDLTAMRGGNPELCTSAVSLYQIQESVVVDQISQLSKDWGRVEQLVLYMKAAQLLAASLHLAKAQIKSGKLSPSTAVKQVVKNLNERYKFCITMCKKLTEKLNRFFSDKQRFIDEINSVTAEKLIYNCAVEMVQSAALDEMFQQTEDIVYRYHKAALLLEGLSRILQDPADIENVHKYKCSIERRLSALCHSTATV
Sequence of Phosphatidylinositol 5-phosphate 4-kinase type-2 beta (P78356 whole entry): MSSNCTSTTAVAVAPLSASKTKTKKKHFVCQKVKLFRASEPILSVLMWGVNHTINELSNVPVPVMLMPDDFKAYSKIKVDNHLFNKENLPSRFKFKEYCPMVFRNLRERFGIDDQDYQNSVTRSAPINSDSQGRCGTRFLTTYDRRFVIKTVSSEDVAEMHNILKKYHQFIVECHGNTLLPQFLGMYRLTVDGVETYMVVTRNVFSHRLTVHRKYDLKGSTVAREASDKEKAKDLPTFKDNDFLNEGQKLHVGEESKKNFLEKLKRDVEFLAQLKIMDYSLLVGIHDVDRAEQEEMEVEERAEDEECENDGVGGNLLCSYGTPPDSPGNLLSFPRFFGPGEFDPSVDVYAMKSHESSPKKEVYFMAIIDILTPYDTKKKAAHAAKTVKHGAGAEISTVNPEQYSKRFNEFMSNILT
Sequence of Serine/threonine-protein kinase/endoribonuclease IRE1 (O75460 19-977 limits assumed): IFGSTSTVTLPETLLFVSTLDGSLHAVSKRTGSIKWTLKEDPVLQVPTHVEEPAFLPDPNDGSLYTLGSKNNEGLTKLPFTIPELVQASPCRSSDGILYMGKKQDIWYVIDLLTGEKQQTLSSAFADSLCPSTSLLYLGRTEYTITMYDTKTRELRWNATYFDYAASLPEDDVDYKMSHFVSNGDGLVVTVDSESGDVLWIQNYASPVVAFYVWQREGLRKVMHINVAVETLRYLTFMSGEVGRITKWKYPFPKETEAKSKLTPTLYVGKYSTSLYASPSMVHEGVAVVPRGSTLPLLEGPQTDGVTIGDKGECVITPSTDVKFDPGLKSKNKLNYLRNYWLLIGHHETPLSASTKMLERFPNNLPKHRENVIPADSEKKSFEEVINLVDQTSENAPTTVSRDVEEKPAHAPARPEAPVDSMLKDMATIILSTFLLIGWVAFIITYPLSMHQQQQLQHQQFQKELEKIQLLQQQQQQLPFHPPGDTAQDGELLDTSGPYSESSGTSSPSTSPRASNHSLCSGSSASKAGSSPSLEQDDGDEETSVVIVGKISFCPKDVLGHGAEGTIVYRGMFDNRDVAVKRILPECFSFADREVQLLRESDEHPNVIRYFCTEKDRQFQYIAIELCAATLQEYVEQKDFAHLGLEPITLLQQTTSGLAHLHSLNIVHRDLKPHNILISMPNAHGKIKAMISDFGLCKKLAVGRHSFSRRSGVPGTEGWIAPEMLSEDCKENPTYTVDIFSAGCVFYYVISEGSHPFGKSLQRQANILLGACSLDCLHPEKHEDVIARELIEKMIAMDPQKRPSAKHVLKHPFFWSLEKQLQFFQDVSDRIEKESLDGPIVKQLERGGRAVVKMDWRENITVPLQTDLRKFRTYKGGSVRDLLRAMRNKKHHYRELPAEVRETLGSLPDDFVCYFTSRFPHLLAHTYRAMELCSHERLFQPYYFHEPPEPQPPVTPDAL

The IC50 is the concentration that inhibits the measured activity by half. High values mean weaker potency, low ones greater potency. A word on the inhibition: it is the relative decrease from the control value, in per cent. Regarding `CCOc1cc(N2CCC(O)CC2)ccc1Nc1ncc2c(n1)N(C)c1ccccc1C(=O)N2C`, the IC50 in experiment [1], in [2], in experiment [3], in experiment [4] and in experiment [5] was greater than 50 µM throughout. For the same compound, the inhibition was 6.2% in experiment [6]; -2.3% in experiment [7]; -4.8% in experiment [8]; 2.3% in [9]; 7.2% in [10]; 13.5% in [11]. The inhibition entry in [12] is “Active”.
